Results published in article PMC3371134 (Journal of Neurochemistry, 2012).
“Also recorded” adds a separate entry of the source. Like-named read-outs stand apart in the source and are kept apart here.

Tests used:
[1] = test system: calcineurin B (CnB); assay: Yeast two-hybrid; type: binding, mouse; settings: LexA and VP16 fusions, lacZ reporter, X-gal
How it was run: (§1)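 Mouse coding sequences (from brain cDNA) were cloned as galactose-inducible LexA and VP16 fusions and co-transformed into S260 yeast, selected on glucose Trp−/Ura− plates. Colonies on filters were switched to galactose for induction, then assayed for lacZ with X-gal. Autoactivation was checked against LexA/VP16 control vectors. Blue within 1 h was scored positive; blue at 2–4 h was scored weak.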

[2] = test system: centrin 2 (Cetn2); assay: Yeast two-hybrid; type: binding, mouse; settings: LexA and VP16 fusions, lacZ reporter, X-gal
How it was run: as §1

[3] = test system: calmodulin-like 4 (Calml4); assay: Yeast two-hybrid; type: binding, mouse; settings: LexA and VP16 fusions, lacZ reporter, X-gal
How it was run: as §1

[4] = test system: calneuron 1 (Caln1); assay: Yeast two-hybrid; type: binding, mouse; settings: LexA and VP16 fusions, lacZ reporter, X-gal
How it was run: as §1

[5] = test system: calmodulin-Sepharose; assay: CaM-Sepharose pulldown of Myc-tagged proteins expressed in COS-7 cells; type: binding; settings: for CaM-Sepharose pulldown, calcium-replete: 5mM CaCl2; for CaM-Sepharose pulldown, calcium-replete / CaM-Sepharose pulldown, calcium-poor: TX-buffer pH 6.9, overnight at 4°C, anti-Myc western blot; for calcium dependence of CaM binding / overall CaM binding: 5mM CaCl2 or 5mM EGTA, summary in Discussion; for CaM-Sepharose pulldown, calcium-poor: 5mM EGTA
How it was run: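 Myc-tagged mouse constructs (from brain cDNA) were expressed in COS-7 cells, grown in DMEM/10% FBS at 37°C and transfected at 80% confluency with 3 μg plasmid. After 48 h, cells were lysed 30 min at 4°C in TX-buffer (50 mM Tris-HCl pH 6.9, 0.5% Triton X-100, protease inhibitors). Cleared lysate was incubated overnight at 4°C with CaM-Sepharose, then washed 3× and detected by SDS-PAGE/anti-Myc (9E10) western blot with ECL.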

[6] = test system: CaM; settings: ref Putkey et al., 2008; cited from earlier work
[7] = cited from earlier work

| Substance | interaction with CnB in Y2H [1] | interaction with Cetn2 in Y2H [2] | interaction with Calml4 in Y2H [3] | interaction with Caln1 in Y2H [4] | CaM-Sepharose pulldown, calcium-replete [5] | calcium dependence of CaM binding / overall CaM binding [5] | CaM-Sepharose pulldown, calcium-poor [5] | role of acidic region (EEFDIDMDAPETE) in CaM binding [6] | structure in solution ([7]; NMR and circular dichroism, ref Dickerson, 2004, Dickerson et al., 2006, Kleerekoper and Putkey, 2009) | structure in solution ([7]; ref Cui et al., 2003, Ran et al.) |
| --- | --- | --- | --- | --- | --- | --- | --- | --- | --- | --- |
| PEP-19: calmodulin binding IQ motif protein, 62 amino acids | no binding was detected | no binding was detected | no binding was detected | no binding was detected | associate weakly in high calcium; also recorded: interacted weakly or not at all with CaM-Sepharose under calcium-replete conditions | binds preferentially to calcium-free CaM | bind to CaM-Sepharose in calcium-poor (Eg) conditions; also recorded: bind CaM in low calcium conditions | dispensable for CaM binding | disordered in solution although it has a propensity to helix formation | – |
| neurogranin: calpacitin IQ motif protein, 78 amino acids | no binding was detected | no binding was detected | no binding was detected | no binding was detected | associate weakly in high calcium | strong CaM binder | bind to CaM-Sepharose in calcium-poor (Eg) conditions; also recorded: bind CaM in low calcium conditions | – | – | disordered in solution |
